Screens as filed in PubChem BioAssay.
The full list was thinned out, with hits kept by preference.
Tb MetRS inh = T. brucei MetRS inhibitors, primary screen, biochemical, luminescence. methionyl-tRNA synthetase (Trypanosoma brucei brucei). purified T. brucei MetRS, ATP depletion, Kinase-Glo luminescence. inhibition, % at 11.9 µM. 360,000 compounds, 0.4% hits. AID 624268, 2012;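 active = inhibition above a per-plate cutoff of the control wells' mean inhibition plus 3 SD, cut at about 5.5% in these data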;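 also: 0% = DMSO wells median and 100% = median of wells with control inhibitor compound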
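technique = Kinase-Glo luminescence, ATP depletion format | system = purified MetRS (methionyl-tRNA synthetase) enzyme from Trypanosoma brucei | timing = 15 min preincubation, 2 h reaction, all 25 °C | evaluation = percent inhibition versus plate control medians | dosing = single dose, 11.9 µM final nominal, 0.9% final DMSO | also added = substrates ATP, L-methionine and bulk Escherichia coli tRNA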
UPR CHOP act = activators of apoptotic CHOP UPR arm, primary screen, cell-based, CHO-CHOP luciferase reporter, luminescence, uHTS | UPR activation; percent of tunicamycin response over DMSO baseline | activation, % at 10 µM | 330,000 compounds, 0.34% hits | AID 449763, 2010;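 active = at 10 µM dose, activation of 40% or more, normalized to positive control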;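 also: 100% = tunicamycin at 10 µg/mL and 0% = DMSO alone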
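assay system = CHO CHOP reporter cells | amount = 500 CHO-CHOP cells per well | buffer or medium = F12 with 10% FBS | incubation = 16-18 h cell attachment, then 6 h compound exposure, 37 °C | detection = luminescence read with Steady-Glo | read-out = percent activation relative to tunicamycin control | controls = tunicamycin high control, DMSO low control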
CHOP inh = inhibitors of CHOP promoter induction, primary screen, cell-based, unfolded protein response, luciferase reporter; CHO-K1 CHOP-promoter luciferase, tunicamycin-induced, 15-18 h; inhibition, % at 10 µM; 220,000 compounds, 3.8% hits;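 active = compounds that reduced the stress-induced luciferase reporter signal by more than about 70% of percent inhibition, limit read from the data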;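 also: 0% = tunicamycin plus vehicle and 100% = wells without tunicamycin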
XBP1 UPR activ = activators of adaptive XBP1 UPR arm, primary screen, cell-based, CHO-XBP1 luciferase reporter, luminescence, uHTS. IRE1-XBP1 UPR activation; percent of tunicamycin response, DMSO as zero. activation, % at 20 µM. 330,000 compounds, 0.33% hits;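 active = versus positive control, 20 µM dose yields 30% or more activation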;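 also: 100% = tunicamycin at 10 µg/mL and 0% = DMSO only wells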
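Material: CHO cell line with stable XBP1 luciferase reporter; schedule: 16-18 h cell attachment at 37 °C, then 6 h compound exposure; signal: glow luminescence from Steady-Glo reagent; medium: serum-containing F12 medium, 10% FBS; benchmarks: tunicamycin 10 µg/mL and vehicle-only wells; read-out: percent activation relative to tunicamycin reference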
V-ATPase pHluor = regulators of yeast V-ATPase proton pumping, primary screen, pHLuorin cytosolic pH fluorescence. AID 504577, 2011. S. cerevisiae. 350,000 compounds, 0.37% hits. response, % at 10 µM; in the data active = response mostly above about 7.3%, no sharp cut-off; inactive = mostly below about 5.4%; also: actives read high
Starred values were filed as active, the others as inactive.

`CC(C)(OC1OC(CO)C(O)C(O)C1O)[C@H]1Oc2ccc3ccc(=O)oc3c2[C@H]1O` (stereo partly drawn) gave Tb MetRS inh 0, UPR CHOP act 0, CHOP inh 2, XBP1 UPR activ -2 and V-ATPase pHluor 5.
COc1ccc(N2C(=O)C(Cl)=C(N3CCN(Cc4ccccc4)CC3)C2=O)cc1 was read as Tb MetRS inh 0, CHOP inh 78* and V-ATPase pHluor -2.
Cc1cc(C(C)(C)C)oc1C(=O)NCCCNC(=O)c1oc(C(C)(C)C)cc1C was read as Tb MetRS inh 0, UPR CHOP act -4, CHOP inh 96*, XBP1 UPR activ -2 and V-ATPase pHluor -1.
O=S(=O)(Nc1ccccc1Br)c1cccc2cccnc12 was read as Tb MetRS inh 1.
For CCOC(=O)c1sc(NC(=O)CSc2nnnn2-c2ccc(C)c(C)c2)nc1C the results were Tb MetRS inh 0, UPR CHOP act -1, CHOP inh 93* and XBP1 UPR activ 0.
COc1ccccc1/C=N/NC(=O)C(=O)Nc1ccccc1OC(F)(F)C(F)F was read as Tb MetRS inh 0, UPR CHOP act -1, CHOP inh 13, XBP1 UPR activ 0 and V-ATPase pHluor 0.
Screening COc1ccc(/C=C/C=C2\NC(=S)NC2=O)cc1 returned Tb MetRS inh -1, UPR CHOP act 1, CHOP inh 24, XBP1 UPR activ -1 and V-ATPase pHluor -2.
For N#Cc1nc(Cc2cccc3ccccc23)oc1NCc1ccc(F)cc1 the results were Tb MetRS inh -1, UPR CHOP act 0, CHOP inh 71*, XBP1 UPR activ -2 and V-ATPase pHluor 4.
CC(OC(=O)c1ccc(S(C)(=O)=O)c([N+](=O)[O-])c1)C(=O)NC1C2CC3CC(C2)CC1C3 (stereo not drawn) was read as Tb MetRS inh -2.
OCC1(CCc2ccccc2)CCN(C/C=C/c2ccccc2)CC1 was read as Tb MetRS inh 0, UPR CHOP act 1, XBP1 UPR activ 0 and V-ATPase pHluor 3.
O=C(CNc1ccccc1)N/N=C/c1cc([N+](=O)[O-])ccc1N1CCCC1 was read as Tb MetRS inh -1, UPR CHOP act -3, CHOP inh 73*, XBP1 UPR activ -4 and V-ATPase pHluor -1.
O=C(COC(=O)c1ccccc1)NCC1COc2ccccc2O1 (stereo not drawn) was read as Tb MetRS inh 0 and V-ATPase pHluor -1.
CC1(C(=O)NS(=O)(=O)c2cccs2)CCN1C(=O)c1ccccc1CCc1ccccc1 (stereo not drawn) was read as Tb MetRS inh 0.
For C=Cc1ccc(Cn2c(C)c(C(=O)NCc3ccc4c(c3)OCCO4)sc2=O)cc1 the results were Tb MetRS inh 0.
`COc1ccc(-c2ccnc3nc(N4CCN(c5ccccc5)CC4)nn23)cc1` gave Tb MetRS inh 1, UPR CHOP act 2, CHOP inh 72*, XBP1 UPR activ 4 and V-ATPase pHluor -3.
`CCCC(=O)N1CCCC1(C)C(=O)Nc1cc(OC)c(OC)c(OC)c1` (stereo not drawn) gave Tb MetRS inh 0.
For O=C(CSc1nnc(-c2ccc(F)cc2)o1)Nc1ccc(S(=O)(=O)N2CCCCCC2)cc1 the results were Tb MetRS inh 0, UPR CHOP act -2, CHOP inh 84*, XBP1 UPR activ -1 and V-ATPase pHluor -2.
`COc1ccccc1C(=O)Nc1nc(-c2ccc(S(=O)(=O)N3CCOCC3)cc2)cs1` gave Tb MetRS inh 0, UPR CHOP act -6, CHOP inh 92*, XBP1 UPR activ -4 and V-ATPase pHluor 3.
`CC1(C)C2CCC1(C)C(OC(=O)c1ccccc1C(=O)O)C2` (stereo not drawn) gave Tb MetRS inh 0, UPR CHOP act 1, CHOP inh 5, XBP1 UPR activ -2 and V-ATPase pHluor 3.
`CCCCCCCCCCCC(=O)NC(C(=O)OCC)C(O)c1cccc([N+](=O)[O-])c1` (stereo not drawn) gave Tb MetRS inh 0, UPR CHOP act 3, CHOP inh 92*, XBP1 UPR activ 0 and V-ATPase pHluor -2.
Screening CCN1/C(=C/c2cc[n+](CCCS(=O)(=O)[O-])c3ccccc23)Sc2ccccc21 returned Tb MetRS inh -1, UPR CHOP act 0, CHOP inh 0, XBP1 UPR activ 10 and V-ATPase pHluor -1.
Cc1cc(NCc2ccccc2)nc(-c2ccccc2O)n1 was read as Tb MetRS inh 0, UPR CHOP act 7, CHOP inh 79*, XBP1 UPR activ 0 and V-ATPase pHluor 0.
`COC(=O)[C@H](Cc1c[nH]c2ccccc12)NC(=O)NCc1ccc(OC)c(OC)c1` gave Tb MetRS inh 0, UPR CHOP act 0, XBP1 UPR activ -3 and V-ATPase pHluor -1.
Screening Cn1c(NCc2ccco2)nc2c1c(=O)n(Cc1ccc(Br)cc1)c(=O)n2C returned Tb MetRS inh 1, UPR CHOP act -1, CHOP inh 89*, XBP1 UPR activ -8 and V-ATPase pHluor -4.
CCOC(=O)c1c(NC(=O)C2=C(C)NC(=S)NC2c2ccc(C)cc2)sc(C)c1C (stereo not drawn) was read as Tb MetRS inh -2, UPR CHOP act 6, CHOP inh 74*, XBP1 UPR activ 2 and V-ATPase pHluor 3.
For CCCCCc1cc(=O)oc2c(C(CCN3CCCC(C)C3)c3cc(OC)c(OC)c(OC)c3)c(OC)cc(OC)c12 (stereo not drawn) the results were Tb MetRS inh 0, UPR CHOP act 21, CHOP inh 93*, XBP1 UPR activ 10 and V-ATPase pHluor -5.
`S=C(Nc1ccc(Cl)cc1Cl)Nc1ccccc1Oc1ccccc1` gave Tb MetRS inh 0, UPR CHOP act -4, CHOP inh 78*, XBP1 UPR activ 1 and V-ATPase pHluor 1.
CN1CCN(CC(=O)N2N=C(c3cccs3)CC2c2ccco2)CC1 (stereo not drawn) was read as Tb MetRS inh 0, UPR CHOP act 0, CHOP inh -17, XBP1 UPR activ 3 and V-ATPase pHluor -2.
For CC(=O)Nc1cc(NC(C)=O)cc(C(=O)N2CCCC3CCCCC32)c1 (stereo not drawn) the results were Tb MetRS inh 0, UPR CHOP act 0, XBP1 UPR activ -2 and V-ATPase pHluor -3.
Cc1cc2c(N=NC(=O)C3CC3c3ccccc3)c(O)[nH]c2cc1Br (stereo not drawn) was read as Tb MetRS inh -1, UPR CHOP act 0, CHOP inh 71*, XBP1 UPR activ -3 and V-ATPase pHluor 2.
Screening Cn1nnnc1SCCNCc1ccccc1OCc1ccc(F)cc1 returned Tb MetRS inh 0, UPR CHOP act 2, CHOP inh 24, XBP1 UPR activ -3 and V-ATPase pHluor 7.
`COc1cc(OC)c2ccc(=O)oc2c1C(CCN1CCCC(C)C1)c1ccc(N(C)C)cc1` (stereo not drawn) gave Tb MetRS inh 0, UPR CHOP act 4, CHOP inh 20, XBP1 UPR activ -1 and V-ATPase pHluor 1.
